# “And” between values parts separate entries of the source, which are not always exact repeats. Equal entries are not always repeated.
# Test system: Fibroblast
# Test: Multiplex assay against human fibroblast
# Assay type: toxicity, cell-based
# Details: number of replicates 2
# In short: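 Imaging took place on a CQ1 microscope at 37°C and 5% CO2 once compound had been added to live cells stained at seeding with Hoechst33342, BioTracker Green Microtubule Cytoskeleton Dye, MitoTracker Red and Annexin V Alexa Fluor 680. CellPathfinder machine-learning gating classed cells as Hoechst high-intensity objects or normal cells, classed normal cells as having healthy, pyknosed or fragmented nuclei, and classed pyknosed cells as mitotic or apoptotic. Tubulin, mitochondrial-mass and membrane-permeability phenotypes are per cents of the healthy-nucleus cells.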
# [1] = 12 h, 1 µM, compound concentration 1 uM
# [2] = 12 h, 10 µM, compound concentration 10 uM
# [3] = 24 h, 1 µM, compound concentration 1 uM
# [4] = 24 h, 10 µM, compound concentration 10 uM
# [5] = 48 h, 1 µM, compound concentration 1 uM
# [6] = 48 h, 10 µM, compound concentration 10 uM
smiles,measurement,setting,value
N=C(N)NCCC[C@H](NC(=O)COCC(c1ccccc1)c1ccccc1)C(=O)O.O=C(O)C(F)(F)F,Population Apoptotic (%),[1],42% and 45%
same,Population Fragmented Nuclei (%),[1],6% and 9%
same,Population Healthy Nuclei (%),[1],71% and 75%
same,Population Hoechst High Intensity Objects (%),[1],0%
same,Population Membrane Permeable-Phenotype (%),[1],5% and 3%
same,Population Mitochondria Different-Phenotype (%),[1],0% and 4%
same,Population Mitotic Cells (%),[1],57% and 54%
same,Population Normal (%),[1],100%
same,Population Pyknosed Nuclei (%),[1],22% and 14%
same,Population Tubulin-Different-Phenotype (%),[1],17% and 12%
same,Total Cell Count,[1],172 and 221
same,Population Apoptotic (%),[2],38% and 55%
same,Population Fragmented Nuclei (%),[2],9% and 10%
same,Population Healthy Nuclei (%),[2],79% and 71%
same,Population Hoechst High Intensity Objects (%),[2],0%
same,Population Membrane Permeable-Phenotype (%),[2],8% and 4%
same,Population Mitochondria Different-Phenotype (%),[2],0%
same,Population Mitotic Cells (%),[2],61% and 44%
same,Population Normal (%),[2],100%
same,Population Pyknosed Nuclei (%),[2],11% and 18%
same,Population Tubulin-Different-Phenotype (%),[2],17% and 7%
same,Total Cell Count,[2],161 and 156
same,Population Apoptotic (%),[3],63% and 48%
same,Population Fragmented Nuclei (%),[3],11% and 14%
same,Population Healthy Nuclei (%),[3],64% and 67%
same,Population Hoechst High Intensity Objects (%),[3],0%
same,Population Membrane Permeable-Phenotype (%),[3],2% and 4%
same,Population Mitochondria Different-Phenotype (%),[3],0% and 3%
same,Population Mitotic Cells (%),[3],36% and 51%
same,Population Normal (%),[3],100%
same,Population Pyknosed Nuclei (%),[3],23% and 18%
same,Population Tubulin-Different-Phenotype (%),[3],11% and 9%
same,Total Cell Count,[3],171 and 247
same,Population Apoptotic (%),[4],40% and 57%
same,Population Fragmented Nuclei (%),[4],14% and 16%
same,Population Healthy Nuclei (%),[4],71% and 70%
same,Population Hoechst High Intensity Objects (%),[4],0%
same,Population Membrane Permeable-Phenotype (%),[4],7%
same,Population Mitochondria Different-Phenotype (%),[4],1% and 0%
same,Population Mitotic Cells (%),[4],59% and 42%
same,Population Normal (%),[4],100%
same,Population Pyknosed Nuclei (%),[4],13%
same,Population Tubulin-Different-Phenotype (%),[4],16% and 11%
same,Total Cell Count,[4],158 and 160
same,Population Apoptotic (%),[5],69% and 74%
same,Population Fragmented Nuclei (%),[5],15% and 18%
same,Population Healthy Nuclei (%),[5],65% and 68%
same,Population Hoechst High Intensity Objects (%),[5],0%
same,Population Membrane Permeable-Phenotype (%),[5],7% and 4%
same,Population Mitochondria Different-Phenotype (%),[5],0%
same,Population Mitotic Cells (%),[5],30% and 25%
same,Population Normal (%),[5],100%
same,Population Pyknosed Nuclei (%),[5],19% and 12%
same,Population Tubulin-Different-Phenotype (%),[5],12% and 5%
same,Total Cell Count,[5],172 and 253
same,Population Apoptotic (%),[6],61% and 94%
same,Population Fragmented Nuclei (%),[6],17% and 18%
same,Population Healthy Nuclei (%),[6],70% and 71%
same,Population Hoechst High Intensity Objects (%),[6],0%
same,Population Membrane Permeable-Phenotype (%),[6],4% and 6%
same,Population Mitochondria Different-Phenotype (%),[6],0%
same,Population Normal (%),[6],100%
same,Population Pyknosed Nuclei (%),[6],11% and 10%
same,Population Tubulin-Different-Phenotype (%),[6],8%
same,Total Cell Count,[6],151 and 170
CS(=O)(=O)c1ccc(C(=O)Nc2cccc(COc3ccc(Br)cc3CN3CC[C@H](O)C3)c2)cc1.O=CO,Population Fragmented Nuclei (%),[1],13% and 4%
same,Population Healthy Nuclei (%),[1],48% and 65%
same,Population Hoechst High Intensity Objects (%),[1],0%
same,Population Mitotic Cells (%),[1],52%
same,Population Normal (%),[1],100%
same,Population Pyknosed Nuclei (%),[1],37% and 30%
same,Total Cell Count,[1],166 and 138
same,Population Fragmented Nuclei (%),[2],15% and 22%
same,Population Healthy Nuclei (%),[2],55% and 64%
same,Population Hoechst High Intensity Objects (%),[2],0%
same,Population Mitotic Cells (%),[2],51%
same,Population Normal (%),[2],100%
same,Population Pyknosed Nuclei (%),[2],30%
same,Total Cell Count,[2],180 and 311
same,Population Fragmented Nuclei (%),[3],9% and 14%
same,Population Healthy Nuclei (%),[3],54% and 50%
same,Population Hoechst High Intensity Objects (%),[3],0%
same,Population Normal (%),[3],100% and 99%
same,Total Cell Count,[3],142 and 175
same,Population Fragmented Nuclei (%),[4],18% and 28%
same,Population Healthy Nuclei (%),[4],57% and 60%
same,Population Hoechst High Intensity Objects (%),[4],0%
same,Population Mitotic Cells (%),[4],29% and 31%
same,Population Normal (%),[4],99%
same,Population Pyknosed Nuclei (%),[4],10%
same,Total Cell Count,[4],214 and 336
same,Population Fragmented Nuclei (%),[5],14% and 21%
same,Population Healthy Nuclei (%),[5],55% and 59%
same,Population Hoechst High Intensity Objects (%),[5],0% and 1%
same,Population Mitotic Cells (%),[5],36% and 22%
same,Population Normal (%),[5],100% and 98%
same,Population Pyknosed Nuclei (%),[5],29% and 19%
same,Total Cell Count,[5],147 and 164
same,Population Fragmented Nuclei (%),[6],28% and 31%
same,Population Healthy Nuclei (%),[6],62% and 61%
same,Population Hoechst High Intensity Objects (%),[6],0%
same,Population Mitotic Cells (%),[6],4% and 13%
same,Population Normal (%),[6],100% and 99%
same,Population Pyknosed Nuclei (%),[6],9%
same,Total Cell Count,[6],253 and 402
Cc1cccc(S(=O)(=O)N(C)[C@H](C)CCN2CCC(C)CC2)c1.Cl,Population Apoptotic (%),[1],34% and 44%
same,Population Fragmented Nuclei (%),[1],11% and 9%
same,Population Healthy Nuclei (%),[1],67% and 73%
same,Population Hoechst High Intensity Objects (%),[1],0%
same,Population Membrane Permeable-Phenotype (%),[1],8% and 4%
same,Population Mitochondria Different-Phenotype (%),[1],1% and 3%
same,Population Mitotic Cells (%),[1],65% and 55%
same,Population Normal (%),[1],100%
same,Population Pyknosed Nuclei (%),[1],20% and 17%
same,Population Tubulin-Different-Phenotype (%),[1],16% and 10%
same,Total Cell Count,[1],140 and 163
same,Population Apoptotic (%),[2],42% and 46%
same,Population Fragmented Nuclei (%),[2],16% and 8%
same,Population Healthy Nuclei (%),[2],70% and 80%
same,Population Hoechst High Intensity Objects (%),[2],0%
same,Population Membrane Permeable-Phenotype (%),[2],6% and 4%
same,Population Mitochondria Different-Phenotype (%),[2],2% and 1%
same,Population Mitotic Cells (%),[2],57% and 53%
same,Population Normal (%),[2],100%
same,Population Pyknosed Nuclei (%),[2],13% and 10%
same,Population Tubulin-Different-Phenotype (%),[2],35% and 13%
same,Total Cell Count,[2],187 and 145
same,Population Apoptotic (%),[3],50% and 54%
same,Population Fragmented Nuclei (%),[3],16% and 13%
same,Population Healthy Nuclei (%),[3],61% and 71%
same,Population Hoechst High Intensity Objects (%),[3],1% and 0%
same,Population Membrane Permeable-Phenotype (%),[3],8% and 2%
same,Population Mitochondria Different-Phenotype (%),[3],1% and 0%
same,Population Mitotic Cells (%),[3],50% and 45%
same,Population Normal (%),[3],98% and 100%
same,Population Pyknosed Nuclei (%),[3],22% and 15%
same,Population Tubulin-Different-Phenotype (%),[3],14% and 9%
same,Total Cell Count,[3],144 and 156
same,Population Apoptotic (%),[4],50% and 53%
same,Population Fragmented Nuclei (%),[4],13% and 9%
same,Population Healthy Nuclei (%),[4],76% and 81%
same,Population Hoechst High Intensity Objects (%),[4],0%
same,Population Membrane Permeable-Phenotype (%),[4],6% and 1%
same,Population Mitochondria Different-Phenotype (%),[4],2% and 0%
same,Population Mitotic Cells (%),[4],50% and 46%
same,Population Normal (%),[4],100%
same,Population Pyknosed Nuclei (%),[4],10% and 9%
same,Total Cell Count,[4],177 and 144
same,Population Apoptotic (%),[5],58% and 73%
same,Population Fragmented Nuclei (%),[5],15%
same,Population Healthy Nuclei (%),[5],63% and 72%
same,Population Hoechst High Intensity Objects (%),[5],0%
same,Population Membrane Permeable-Phenotype (%),[5],4% and 1%
same,Population Mitochondria Different-Phenotype (%),[5],2% and 0%
same,Population Mitotic Cells (%),[5],41% and 26%
same,Population Normal (%),[5],100%
same,Population Pyknosed Nuclei (%),[5],20% and 11%
same,Total Cell Count,[5],139 and 160
same,Population Apoptotic (%),[6],54% and 72%
same,Population Fragmented Nuclei (%),[6],20% and 11%
same,Population Healthy Nuclei (%),[6],74% and 81%
same,Population Hoechst High Intensity Objects (%),[6],0%
same,Population Membrane Permeable-Phenotype (%),[6],2%
same,Population Mitochondria Different-Phenotype (%),[6],0%
same,Population Mitotic Cells (%),[6],45% and 27%
same,Population Normal (%),[6],100%
same,Population Pyknosed Nuclei (%),[6],5% and 7%
same,Total Cell Count,[6],185 and 152
CN1CCc2cc(Cl)c(O)cc2[C@@H](c2ccccc2)C1.Cl,Population Apoptotic (%),[1],46% and 55%
same,Population Fragmented Nuclei (%),[1],10% and 17%
same,Population Healthy Nuclei (%),[1],63%
same,Population Hoechst High Intensity Objects (%),[1],1% and 0%
same,Population Membrane Permeable-Phenotype (%),[1],10% and 6%
same,Population Mitochondria Different-Phenotype (%),[1],1% and 4%
same,Population Mitotic Cells (%),[1],53% and 44%
same,Population Normal (%),[1],98% and 99%
same,Population Pyknosed Nuclei (%),[1],26% and 18%
same,Population Tubulin-Different-Phenotype (%),[1],15% and 14%
same,Total Cell Count,[1],175 and 235
same,Population Apoptotic (%),[2],43% and 53%
same,Population Fragmented Nuclei (%),[2],11% and 17%
same,Population Healthy Nuclei (%),[2],71% and 78%
same,Population Hoechst High Intensity Objects (%),[2],0%
same,Population Membrane Permeable-Phenotype (%),[2],4% and 3%
same,Population Mitochondria Different-Phenotype (%),[2],3% and 4%
same,Population Mitotic Cells (%),[2],56% and 46%
same,Population Normal (%),[2],100%
same,Population Tubulin-Different-Phenotype (%),[2],21% and 12%
same,Total Cell Count,[2],244 and 283
same,Population Apoptotic (%),[3],52% and 62%
same,Population Fragmented Nuclei (%),[3],6% and 18%
same,Population Healthy Nuclei (%),[3],69% and 67%
same,Population Hoechst High Intensity Objects (%),[3],1% and 0%
same,Population Membrane Permeable-Phenotype (%),[3],12% and 7%
same,Population Mitochondria Different-Phenotype (%),[3],0% and 1%
same,Population Mitotic Cells (%),[3],47% and 37%
same,Population Normal (%),[3],98% and 100%
same,Population Pyknosed Nuclei (%),[3],23% and 14%
same,Population Tubulin-Different-Phenotype (%),[3],20% and 11%
same,Total Cell Count,[3],161 and 242
same,Population Apoptotic (%),[4],65% and 83%
same,Population Fragmented Nuclei (%),[4],16% and 21%
same,Population Healthy Nuclei (%),[4],76%
same,Population Hoechst High Intensity Objects (%),[4],0%
same,Population Membrane Permeable-Phenotype (%),[4],3% and 2%
same,Population Mitochondria Different-Phenotype (%),[4],2% and 0%
same,Population Mitotic Cells (%),[4],35% and 16%
same,Population Normal (%),[4],100%
same,Population Pyknosed Nuclei (%),[4],7% and 2%
same,Population Tubulin-Different-Phenotype (%),[4],20% and 10%
same,Total Cell Count,[4],265 and 295
same,Population Apoptotic (%),[5],53% and 75%
same,Population Fragmented Nuclei (%),[5],9% and 18%
same,Population Healthy Nuclei (%),[5],72% and 73%
same,Population Hoechst High Intensity Objects (%),[5],0%
same,Population Membrane Permeable-Phenotype (%),[5],8% and 4%
same,Population Mitochondria Different-Phenotype (%),[5],1% and 2%
same,Population Mitotic Cells (%),[5],46% and 25%
same,Population Normal (%),[5],100% and 99%
same,Population Pyknosed Nuclei (%),[5],18% and 8%
same,Population Tubulin-Different-Phenotype (%),[5],11% and 7%
same,Total Cell Count,[5],175 and 251
same,Population Apoptotic (%),[6],76% and 100%
same,Population Fragmented Nuclei (%),[6],21% and 26%
same,Population Healthy Nuclei (%),[6],73% and 72%
same,Population Hoechst High Intensity Objects (%),[6],0%
same,Population Membrane Permeable-Phenotype (%),[6],4% and 1%
same,Population Mitochondria Different-Phenotype (%),[6],0%
same,Population Mitotic Cells (%),[6],23% and 0%
same,Population Normal (%),[6],100%
same,Population Pyknosed Nuclei (%),[6],4% and 0%
same,Population Tubulin-Different-Phenotype (%),[6],12% and 3%
same,Total Cell Count,[6],292 and 324
